Test results: ChEMBL document CHEMBL1130206, “Arylcarbamate derivatives of 1-piperidineethanol as potent ligands for 5-HT4 receptors” (J Med Chem, 1997); call rule not given here
pEC50, pIC50, pKi: −log10 of the molar value.

Assays:
[1] = species: Cavia porcellus; test: Agonist activity was assessed as the concentration which gave a 50% increase in the response to electrical stimulation in the guinea pig ileum and is expressed as percent of the maximum 5-HT response = 78%; assay type: functional
Procedure, shortened: (§1)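 Guinea pig ileum myenteric plexus–longitudinal muscle strip, 0.5 g tension, transmural stimulation at 0.2 Hz and 1.5 ms. Phenoxybenzamine 10^-7 M present, voltage set to give 50% of supramaximal contraction. After two reproducible cumulative 5-HT curves, a cumulative agonist curve was run (60–120 s contact). EC50 = concentration giving 50% increase of the stimulated response, relative to maximum. Max effect expressed as % of 5-HT maximum, 95% confidence limits.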

[2] = species: Cavia porcellus; test: Agonist activity was assessed as the concentration which gave a 50% increase in the response to electrical stimulation in the guinea pig ileum; NA is not active; assay type: functional; procedure, shortened: as §1
[3] = species: Cavia porcellus; test: Antagonist activity was calculated as the concentration which produced a 50% reduction in the submaximal of 5-HT induced contractions guinea pig ileum; assay type: functional
[4] = molecular target: T1, 5-hydroxytryptamine receptor 4 (Rattus norvegicus, UniProt Q62758); test: Binding affinity (Ki+/-SEM) against 5-hydroxytryptamine 4 receptor from cheng Prusoff equation by using [3H]GR-113808 in rat striatum
T1 sequence (Q62758 whole entry): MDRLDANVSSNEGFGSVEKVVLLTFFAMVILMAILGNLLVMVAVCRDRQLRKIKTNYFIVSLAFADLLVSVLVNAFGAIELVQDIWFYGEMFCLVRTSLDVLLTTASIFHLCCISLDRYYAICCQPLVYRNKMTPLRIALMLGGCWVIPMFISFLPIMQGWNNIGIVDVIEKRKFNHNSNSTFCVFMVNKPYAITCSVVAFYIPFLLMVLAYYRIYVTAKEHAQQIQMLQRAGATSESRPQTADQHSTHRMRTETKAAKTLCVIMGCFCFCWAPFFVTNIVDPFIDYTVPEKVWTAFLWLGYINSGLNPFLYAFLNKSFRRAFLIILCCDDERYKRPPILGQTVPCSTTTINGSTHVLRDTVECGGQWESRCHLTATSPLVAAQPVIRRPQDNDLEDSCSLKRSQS
Procedure, shortened: (§2)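 Rat striatal membranes in 50 mM Hepes pH 7.4, 0.1–0.2 mg protein in 0.5 mL, with [3H]GR 113808. Seven drug concentrations, tested in triplicate. Nonspecific binding defined with 10 μM ML 10302. Bound ligand collected by filtration on PEI-soaked GF/B filters, washed with 50 mM Tris-HCl pH 8.4, counted by scintillation. IC50 fitted, Ki from Cheng–Prusoff, ±SEM.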

[5] = species: Cavia porcellus; test: Agonist activity was assessed as the concentration which gave a 50% increase in the response to electrical stimulation in the guinea pig ileum; assay type: functional; procedure, shortened: as §1
[6] = molecular target: T1, 5-hydroxytryptamine receptor 4; test: Binding affinity at 5-hydroxytryptamine 4 receptor in rat striatal membranes by [3H]GR-113808 displacement.; assay type: cell membranes, Striatum, Membrane; procedure, shortened: as §2
[7] = molecular target: T2, 5-hydroxytryptamine receptor 4 (Cavia porcellus, UniProt O70528); test: concentration which gave a 50% increase in the response to electrical stimulation against 5-hydroxytryptamine 4 receptor in the guinea pig ileum.; assay type: functional, tissue-based; procedure, shortened: as §1
T2 sequence (O70528 whole entry): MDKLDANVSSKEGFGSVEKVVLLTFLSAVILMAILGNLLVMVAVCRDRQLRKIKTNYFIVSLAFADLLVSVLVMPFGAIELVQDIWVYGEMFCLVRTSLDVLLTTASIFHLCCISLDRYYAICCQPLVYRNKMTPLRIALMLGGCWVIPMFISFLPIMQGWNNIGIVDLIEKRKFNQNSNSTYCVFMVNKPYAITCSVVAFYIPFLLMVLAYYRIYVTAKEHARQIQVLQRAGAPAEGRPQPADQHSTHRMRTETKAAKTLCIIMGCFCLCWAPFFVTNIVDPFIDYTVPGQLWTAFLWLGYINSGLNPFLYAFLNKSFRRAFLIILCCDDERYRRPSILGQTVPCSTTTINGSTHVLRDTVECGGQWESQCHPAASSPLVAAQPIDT

[8] = molecular target: T2, 5-hydroxytryptamine receptor 4; test: The antagonist activity was calculated as the concentration which produced a 50% reduction against 5-hydroxytryptamine 4 receptor in guinea pig ileum.; assay type: functional, tissue-based
[9] = species: Cavia porcellus; test: Agonist activity was assessed as the concentration which gave a 50% increase in the response to electrical stimulation in the guinea pig ileum and is expressed as percent of the maximum 5-HT response = 14%; assay type: functional; procedure, shortened: as §1
[10] = molecular target: T2, 5-hydroxytryptamine receptor 4; test: concentration which gave a 50% increase in the response to electrical stimulation against 5-hydroxytryptamine 4 receptor in the guinea pig ileum. Activity expressed as percent of the maximum 5-HT response given in brackets.; assay type: functional, tissue-based; procedure, shortened: as §1
[11] = species: Cavia porcellus; test: Antagonist activity was calculated as the concentration which produced a 50% reduction in the submaximal of 5-HT induced contractions guinea pig ileum and is expressed as percent of the maximum 5-HT response = 60%; assay type: functional
[12] = species: Cavia porcellus; test: Antagonist activity was calculated as the concentration which produced a 50% reduction in the submaximal of 5-HT induced contractions guinea pig ileum and is expressed as percent of the maximum 5-HT response = 70%; assay type: functional
[13] = molecular target: T2, 5-hydroxytryptamine receptor 4; test: The antagonist activity was calculated as the concentration which produced a 50% reduction against 5-hydroxytryptamine 4 receptor in guinea pig ileum. 95% confidence limits are in brackets.; assay type: functional, tissue-based

SMILES	pIC50 [3]	pKi [4]	pKi [6]	further results
COc1cc(N)c(Cl)cc1C(=O)OCCN1CCCCC1				pEC50 [1]: 8.40
CCN(CC)CCOC(=O)c1cc(Cl)c(N)cc1OC	7.11			EC50 [2]: Not Active
COc1cc(N)c(Cl)cc1NC(=O)OCCN1CC(C)CC(C)C1 (centres undefined)		8.62		pEC50 [7]: < 6.00; pIC50 [8]: 6.74
Cn1cc(C(=O)OCC2CCN(CCNS(C)(=O)=O)CC2)c2ccccc21	7.89			EC50 [2]: Not Active
COc1ccccc1NC(=O)OCCN1C[C@H](C)C[C@H](C)C1			8.59	pEC50 [5]: < 6.00; pIC50 [11]: 6.80
CCOc1ccccc1NC(=O)OCCN1C[C@H](C)C[C@H](C)C1			8.98	pEC50 [5]: < 6.00; pIC50 [12]: 7.52
CCN(CC)CCOC(=O)Nc1cc(Cl)c(N)cc1OC		6.82		pEC50 [10]: 6.52; pIC50 [8]: 6.00
COc1cc(N)c(Cl)cc1NC(=O)OCCN1CCCC(C)C1 (centres undefined)		7.99		
COc1cc(N)c(Cl)cc1NC(=O)OCCN1CCC(C)CC1		7.60		pEC50 [10]: 7.22; pIC50 [8]: 6.70
COc1cc(N)c(Cl)cc1NC(=O)CCCN1CCCCC1		< 6.00		
COc1cc(N)c(Cl)cc1C(=O)OCCN1C[C@H](C)C[C@H](C)C1	7.96		9.59	EC50 [2]: Not Active
CCOc1ccccc1NC(=O)OCCN1CC(C)C[C@@H](C)C1 (single isomer, unassigned)	7.00		8.94	pEC50 [5]: < 6.00

Continued, in another order:

pIC50 [3]	pKi [4]	pKi [6]	SMILES	further results
	< 6.00		Nc1cccc(NC(=O)OCCN2CCCCC2)c1	
7.21		8.59	CCOc1ccccc1NC(=O)OCCN1CCCCC1	pEC50 [5]: < 6.00
	< 6.00		Nc1ccccc1NC(=O)OCCN1CCCCC1	
< 6.00		7.22	O=C(Nc1cccc(Cl)c1)OCCN1CCCCC1	pEC50 [5]: < 6.00
7.52		8.38	COc1ccc(Cl)cc1NC(=O)OCCN1CCCCC1	pEC50 [9]: ~6.00
		7.09	COc1ccccc1NC(=O)OCCCN1CCCCC1	
		< 6.00	COc1ccccc1NC(=O)CCCN1CCCCC1	
~6.00		7.50	O=C(Nc1ccccc1)OCCN1CCCCC1	pEC50 [5]: < 6.00
	6.90		COc1cc(N)c(Cl)cc1NC(=O)OCCN1CCCC1	pEC50 [10]: 6.70
	< 6.00		Nc1ccc(NC(=O)OCCN2CCCCC2)cc1	
	7.41		COc1cc(N)c(Cl)cc1NC(=O)OCCN1CCCCC1	pEC50 [7]: < 6.00
		6.14	O=C(Nc1ccc(Cl)cc1)OCCN1CCCCC1	
	7.84		COc1cc(N)c(Cl)cc1NC(=O)OCCN1CCCCCC1	pEC50 [7]: 7.00; pIC50 [13]: 6.68
		< 6.00	O=C(Nc1ccccc1Cl)OCCN1CCCCC1	
~6.52		8.05	COc1ccccc1NC(=O)OCCN1CCCCC1	pEC50 [9]: ~7.00
		6.33	COc1cccc(NC(=O)OCCN2CCCCC2)c1	
		< 6.00	COc1ccc(NC(=O)OCCN2CCCCC2)cc1	
